For data set [1] the following is noted: cited from earlier work.
For data set [2] the following is noted: normal rats, mean ± SD, cited from earlier work.
Data set [3] in a line: Ex-vivo biodistribution of ^18F-1 co-injected with ^131I-OIH in normal rats. Also noted: species or system Sprague-Dawley rats. The conditions noted are these: mean ± SD.
The conditions of data set [4]: cited from earlier work. The source holds these as a separate data set.
For data set [5] the following is noted: pH 7, room temperature, over 23 hours after labeling.
For data set [6] the following is noted: rat plasma, ultrafiltration, mean of duplicate.
For data set [7] the following is noted: rat blood, mean of duplicate.
The conditions of data set [8]: rat urine collected for 10 min after i.v. injection.
The conditions of data set [9]: rats, 1 h post injection; cited from earlier work.
Data set [10] can be described thus: Thermal stability of labeling precursor by HPLC. The conditions noted are these: 110 °C for 1 hour. The format is physicochemical. The essentials: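 Tosylate labeling precursor heated at 110 °C for 1 hour. Stability is judged by comparing its HPLC chromatograms before and after heating.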

Where “and” joins values, the source holds several entries; their conditions need not be identical. Identical values can stand only once. Like-named read-outs stand apart in the source and are kept apart here.

Regarding `O=C(O)CNC(=O)c1ccccc1[131I]` [OIH, ^131I-orthoidodohippurate], the Plasma protein binding in data set [1] was 44%. Also, in [2] (10 min after injection), the Blood activity is on record as 5.8 ± 1.0 %ID; the “Bowel activity (intestines and stomach)” value is listed as 1.8 ± 0.2 %ID; the Heart activity is listed as 0.2 ± 0.0 %ID; the Kidney activity is 4.8 ± 0.8 %ID. For the same molecule, in [2] (10 min after injection), the Liver activity was 3.0 ± 0.9 %ID, the Lung activity is listed as 0.4 ± 0.1 %ID, the Spleen activity was 0.1± 0.0 %ID and the Urine activity is reported as 54.2 ± 9.2 %ID. Moreover, in data set [2] (60 min after injection), the Blood activity is recorded as 0.5 ± 0.4 %ID; the “Bowel activity (intestines and stomach)” value is given as 1.2 ± 0.5 %ID; the Heart activity is recorded as 0.1 ± 0.0 %ID; the Kidney activity was 0.5 ± 0.2 %ID. For the same molecule, in data set [2] (60 min after injection), the Liver activity was 0.5 ± 0.1 %ID, the Lung activity is listed as 0.1 ± 0.1 %ID, the Spleen activity is given as 0.1 ± 0.1 %ID and the Urine activity is reported as 80.2 ± 5.3 %ID. Moreover, in [3] (10 min after i.v. injection), the Blood activity came to 4.5 ± 0.4 %ID; the “Bowel activity (intestines and stomach)” value came out at 1.3 ± 0.6 %ID; the Heart activity amounted to 0.1 ± 0.0 %ID; the Kidney activity was found to be 5.2 ± 1.6 %ID. In data set [3] (10 min after i.v. injection), this molecule came in with a Liver activity of 2.8 ± 0.6 %ID, a Lung activity of 0.3 ± 0.1 %ID, a Spleen activity of 0.1 ± 0.0 %ID and a Urine activity of 54.4 ± 6.9 %ID. For the same molecule, in [3] (60 min after i.v. injection), the Blood activity was found to be 0.8 ± 0.1 %ID; the “Bowel activity (intestines and stomach)” value is reported as 1.1 ± 0.2 %ID; the Heart activity is recorded as 0.0 ± 0.0 %ID; the Kidney activity is given as 1.0 ± 0.8 %ID. In addition, in [3] (60 min after i.v. injection), the Liver activity was determined as 0.6 ± 0.1 %ID, the Lung activity is recorded as 0.1 ± 0.1 %ID, the Spleen activity came out at 0.0 ± 0.0 %ID and the Urine activity stood at 84.8 ± 3.8 %ID. Besides, the Red cell uptake in data set [4] is on record as 35%.
Take `O=C([O-])CN(CC[18F])CC(=O)[O-].[C-]#[O+].[C-]#[O+].[C-]#[O+].[Re+]` [^18F-1, rhenium-tricarbonyl-N-(2-[^18F]fluoroethyl)iminodiacetic acid]: in data set [5], the “In vitro stability of formulated solution (HPLC)” value was “No measurable decomposition”. Also, the “Plasma protein binding (PPB)” value in [6] was found to be 87%. For the same molecule, the “Erythrocyte uptake (RCB)” value in data set [7] is on record as 21%. In addition, in data set [3] (10 min), the “%Urine: urine activity as a percentage of ^131I-OIH (^18F/^131I-OIH ratio)” value is 92% and 92 ± 14%. In data set [3] (10 min after i.v. injection), the Blood activity stood at 5.2 ± 0.7 %ID; the Bone uptake stood at 0.08 ± 0.01 %ID/g; the “Bowel activity (intestines and stomach)” value is given as 2.1 ± 1.7 %ID; the Heart activity was 0.1 ± 0.0 %ID. In [3] (10 min after i.v. injection), this molecule gave a Kidney activity of 9.4 ± 2.0 %ID, a Liver activity of 5.6 ± 0.3 %ID, a Lung activity of 0.4 ± 0.1 %ID and a Spleen activity of 0.1 ± 0.0 %ID. This molecule also gave a Urine activity in data set [3] (10 min after i.v. injection) of 49.3 ± 3.7 %ID. Further, the “%Urine: urine activity as a percentage of ^131I-OIH (^18F/^131I-OIH ratio)” value in data set [3] (60 min) is 95% and 95 ± 5%. For the same molecule, in data set [3] (60 min after i.v. injection), the Blood activity is listed as 0.3 ± 0.1 %ID; the “Bowel activity (intestines and stomach)” value was 3.9 ± 2.0 %ID; the Heart activity is on record as 0.0 ± 0.0 %ID; the Kidney activity was 1.0 ± 0.7 %ID. Further, in data set [3] (60 min after i.v. injection), the Liver activity is listed as 0.4 ± 0.1 %ID, the Lung activity is on record as 0.1 ± 0.1 %ID, the Spleen activity amounted to 0.0 ± 0.0 %ID and the Urine activity came out at 80.5 ± 4.4 %ID. In data set [8], the “In vivo stability: HPLC analysis of urine for metabolites” value was “only the intact parent compound”.
On to `O=C(O)CNC(=O)c1ccc([18F])cc1` [^18F-PFH, p-^18F-fluorohippuran], for which, in data set [9], the Activity in blood is given as ~ 0.3 %ID and the Activity in urine is given as ~ 81 % ID.
Take “^99mTc(CO)3(2-fluoroethyl)iminodiacetic acid [^99mTc-1]”: the “%Urine: urine activity as a percentage of ^131I-OIH (^99mTc/^131I-OIH ratio)” value in [2] (10 min) was 100 ± 4%. In [2] (10 min after injection), the Blood activity is recorded as 5.1 ± 0.9 %ID; the “Bowel activity (intestines and stomach)” value is given as 2.9 ± 0.5 %ID; the Heart activity was 0.1 ± 0.0 %ID; the Kidney activity is listed as 6.6 ± 2.1 %ID. In data set [2] (10 min after injection), the Liver activity is listed as 5.9 ± 0.8 %ID, the Lung activity was 0.4 ± 0.2 %ID, the Spleen activity was 0.1 ± 0.0 %ID and the Urine activity is listed as 54.1 ± 7.2 %ID. Further, the “%Urine: urine activity as a percentage of ^131I-OIH (^99mTc/^131I-OIH ratio)” value in [2] (60 min) is recorded as 99 ± 2%. In data set [2] (60 min after injection), the Blood activity was 0.3 %ID and 0.3 ± 0.1 %ID; the “Bowel activity (intestines and stomach)” value is 2.9 ± 1.4 %ID; the Heart activity was 0.0 ± 0.0 %ID; the Kidney activity was 0.7 ± 0.2 %ID. In data set [2] (60 min after injection), the Liver activity was 0.8 ± 0.1 %ID, the Lung activity is on record as 0.1 ± 0.1 %ID, the Spleen activity is on record as 0.1 ± 0.2 %ID and the Urine activity is listed as 79.2 ± 6.4 %ID. In addition, the Erythrocyte uptake in data set [4] (rats) was 20%.
Take “rhenium-tricarbonyl-N-(2-(4-methylbenzenesulphonate)ethyl))iminodiacetic acid [Re-OTs]”: the “Stability on heating (HPLC)” value in data set [10] is recorded as “stable”.

The record behind these values is PMC5817033 (Nuclear medicine and biology, 2017).
